Values after ≈ are worked out from the molar mass of the structure shown.
tested on: Vero; test: Cytotoxicity against african green monkey Vero cells after 72 hrs by MTS assay; format: cell-based; conditions: Chlorocebus sabaeus
Summary of the method: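 VERO cells (CCL-81), 72 h exposure, tetrazolium dye read-out.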

Which IC50 does the source give for `O=[N+]([O-])c1cn2c(n1)OC[C@@H](OCc1ccc(-c3cccc(O)c3)cc1)C2` here?
The IC50 was greater than 125 µM.

With `O=[N+]([O-])c1cn2c(n1)OC[C@@H](OCc1ccc(-c3cccc(OC(F)(F)F)c3)cc1)C2` as the molecule, how does the IC50 read?
The IC50 was greater than 125 µM.

With `O=[N+]([O-])c1cn2c(n1)OC[C@@H](OCc1ccccc1-c1ccccc1OC(F)(F)F)C2` as the molecule, how does the IC50 read?
The IC50 was greater than 125 µM.

Which IC50 does the source give for `O=[N+]([O-])c1cn2c(n1)OC[C@@H](OCc1ccc(-c3ccc(OCCCO)cc3)cc1)C2` here?
The IC50 was greater than 125 µM.

How did the IC50 turn out when `O=[N+]([O-])c1cn2c(n1)OC[C@@H](OCc1ccc(-c3ccc(OC(F)(F)F)c([N+](=O)[O-])c3)cc1)C2` was run?
Its IC50 is greater than 125 µM.

How did the IC50 turn out when `O=[N+]([O-])c1cn2c(n1)OC[C@@H](OCc1ccccc1-c1ccc(F)cc1)C2` was run?
The IC50 was greater than 125 µM.

For `O=[N+]([O-])c1cn2c(n1)OC[C@@H](OCc1ccc(-c3ccccc3C(F)(F)F)cc1)C2`, which IC50 is on record?
Its IC50 is greater than 125 µM.

Which IC50 does the source give for `COc1cccc(OC)c1-c1ccc(CO[C@@H]2COc3nc([N+](=O)[O-])cn3C2)cc1` here?
The IC50 was greater than 125 µM.

`CSc1cccc(-c2ccc(CO[C@@H]3COc4nc([N+](=O)[O-])cn4C3)cc2)c1` was tested. Which IC50 did it give?
The IC50 was greater than 125 µM.

`O=[N+]([O-])c1cn2c(n1)OC[C@@H](OCc1cccc(-c3ccccc3)c1)C2` was tested. Which IC50 did it give?
The IC50 was greater than 125 µM.

`O=[N+]([O-])c1cn2c(n1)OC[C@@H](OCc1cccc(-c3ccc(O)cc3)c1)C2` was tested. Which IC50 did it give?
The IC50 was greater than 125 µM.

How did the IC50 turn out when `COc1cc(OC)cc(-c2ccc(CO[C@@H]3COc4nc([N+](=O)[O-])cn4C3)cc2)c1` was run?
The IC50 was greater than 125 µM.

With `O=[N+]([O-])c1cn2c(n1)OC[C@@H](OCc1cccc(-c3ccccc3OC(F)(F)F)c1)C2` as the molecule, how does the IC50 read?
The IC50 was greater than 125 µM.

How did the IC50 turn out when `O=[N+]([O-])c1cn2c(n1)OC[C@@H](OCc1cccc(-c3cccc(O)c3)c1)C2` was run?
The IC50 was greater than 125 µM.

With `Cc1cc(-c2ccc(CO[C@@H]3COc4nc([N+](=O)[O-])cn4C3)cc2)cc(C)c1O` as the molecule, how does the IC50 read?
The IC50 was greater than 125 µM.

tested on: Mycobacterium tuberculosis; test: Antitubercular activity against Mycobacterium tuberculosis H37Rv in aerobic condition after 7 days by microplate alamar blue assay; format: functional; conditions: 168 h
Summary of the method: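 M. tuberculosis H37Rv, replicating culture; 8-day microplate assay with Alamar blue added on day 7 to read growth. […] Mean of at least two independent determinations ± SD.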

With `O=[N+]([O-])c1cn2c(n1)OC[C@@H](OCc1ccc(-c3cccc(O)c3)cc1)C2` as the molecule, how does the MIC read?
Its MIC is 0.14 µM (≈ 0.0514 µg/mL).

`O=[N+]([O-])c1cn2c(n1)OC[C@@H](OCc1ccc(-c3cccc(OC(F)(F)F)c3)cc1)C2` was tested. Which MIC did it give?
Its MIC is 0.077 µM (≈ 0.0335 µg/mL).

With `O=[N+]([O-])c1cn2c(n1)OC[C@@H](OCc1ccccc1-c1ccccc1OC(F)(F)F)C2` as the molecule, how does the MIC read?
The MIC was 1.2 µM (≈ 0.522 µg/mL).

How did the MIC turn out when `O=[N+]([O-])c1cn2c(n1)OC[C@@H](OCc1ccc(-c3ccc(OCCCO)cc3)cc1)C2` was run?
Its MIC is 0.6 µM (≈ 0.255 µg/mL).

For `O=[N+]([O-])c1cn2c(n1)OC[C@@H](OCc1ccc(-c3ccc(OC(F)(F)F)c([N+](=O)[O-])c3)cc1)C2`, which MIC is on record?
The MIC was 0.045 µM (≈ 0.0216 µg/mL).

For `O=[N+]([O-])c1cn2c(n1)OC[C@@H](OCc1ccccc1-c1ccc(F)cc1)C2`, which MIC is on record?
Its MIC is 1.2 µM (≈ 0.443 µg/mL).

With `O=[N+]([O-])c1cn2c(n1)OC[C@@H](OCc1ccc(-c3ccccc3C(F)(F)F)cc1)C2` as the molecule, how does the MIC read?
The MIC was 0.077 µM (≈ 0.0323 µg/mL).

With `COc1cccc(OC)c1-c1ccc(CO[C@@H]2COc3nc([N+](=O)[O-])cn3C2)cc1` as the molecule, how does the MIC read?
Its MIC is 0.31 µM (≈ 0.128 µg/mL).

How did the MIC turn out when `CSc1cccc(-c2ccc(CO[C@@H]3COc4nc([N+](=O)[O-])cn4C3)cc2)c1` was run?
The MIC was 0.077 µM (≈ 0.0306 µg/mL).

`O=[N+]([O-])c1cn2c(n1)OC[C@@H](OCc1cccc(-c3ccccc3)c1)C2` was tested. Which MIC did it give?
The MIC was 0.095 µM (≈ 0.0334 µg/mL).

With `O=[N+]([O-])c1cn2c(n1)OC[C@@H](OCc1cccc(-c3ccc(O)cc3)c1)C2` as the molecule, how does the MIC read?
Its MIC is 0.54 µM (≈ 0.198 µg/mL).

How did the MIC turn out when `COc1cc(OC)cc(-c2ccc(CO[C@@H]3COc4nc([N+](=O)[O-])cn4C3)cc2)c1` was run?
Its MIC is 0.28 µM (≈ 0.115 µg/mL).

How did the MIC turn out when `O=[N+]([O-])c1cn2c(n1)OC[C@@H](OCc1cccc(-c3ccccc3OC(F)(F)F)c1)C2` was run?
Its MIC is 0.46 µM (≈ 0.2 µg/mL).

With `O=[N+]([O-])c1cn2c(n1)OC[C@@H](OCc1cccc(-c3cccc(O)c3)c1)C2` as the molecule, how does the MIC read?
The MIC was 0.3 µM (≈ 0.11 µg/mL).

How did the MIC turn out when `Cc1cc(-c2ccc(CO[C@@H]3COc4nc([N+](=O)[O-])cn4C3)cc2)cc(C)c1O` was run?
Its MIC is 0.3 µM (≈ 0.119 µg/mL).

tested on: Mycobacterium tuberculosis; test: Antitubercular activity against Mycobacterium tuberculosis H37Rv in anaerobic condition after 7 days by low oxygen recovery assay; format: functional; conditions: 168 h

Which MIC does the source give for `O=[N+]([O-])c1cn2c(n1)OC[C@@H](OCc1ccc(-c3cccc(O)c3)cc1)C2` here?
Its MIC is 3.1 µM (≈ 1.14 µg/mL).

`O=[N+]([O-])c1cn2c(n1)OC[C@@H](OCc1ccc(-c3cccc(OC(F)(F)F)c3)cc1)C2` was tested. Which MIC did it give?
Its MIC is 1.4 µM (≈ 0.61 µg/mL).

How did the MIC turn out when `O=[N+]([O-])c1cn2c(n1)OC[C@@H](OCc1ccccc1-c1ccccc1OC(F)(F)F)C2` was run?
Its MIC is 6.2 µM (≈ 2.7 µg/mL).

For `O=[N+]([O-])c1cn2c(n1)OC[C@@H](OCc1ccc(-c3ccc(OCCCO)cc3)cc1)C2`, which MIC is on record?
Its MIC is 2.2 µM (≈ 0.936 µg/mL).

With `O=[N+]([O-])c1cn2c(n1)OC[C@@H](OCc1ccc(-c3ccc(OC(F)(F)F)c([N+](=O)[O-])c3)cc1)C2` as the molecule, how does the MIC read?
The MIC was 1.6 µM (≈ 0.769 µg/mL).

Which MIC does the source give for `O=[N+]([O-])c1cn2c(n1)OC[C@@H](OCc1ccccc1-c1ccc(F)cc1)C2` here?
Its MIC is 3.4 µM (≈ 1.26 µg/mL).

How did the MIC turn out when `O=[N+]([O-])c1cn2c(n1)OC[C@@H](OCc1ccc(-c3ccccc3C(F)(F)F)cc1)C2` was run?
Its MIC is 1.6 µM (≈ 0.671 µg/mL).

`COc1cccc(OC)c1-c1ccc(CO[C@@H]2COc3nc([N+](=O)[O-])cn3C2)cc1` was tested. Which MIC did it give?
Its MIC is 1 µM (≈ 0.411 µg/mL).

For `CSc1cccc(-c2ccc(CO[C@@H]3COc4nc([N+](=O)[O-])cn4C3)cc2)c1`, which MIC is on record?
The MIC was 0.95 µM (≈ 0.378 µg/mL).

`O=[N+]([O-])c1cn2c(n1)OC[C@@H](OCc1cccc(-c3ccccc3)c1)C2` was tested. Which MIC did it give?
Its MIC is 2.1 µM (≈ 0.738 µg/mL).

How did the MIC turn out when `O=[N+]([O-])c1cn2c(n1)OC[C@@H](OCc1cccc(-c3ccc(O)cc3)c1)C2` was run?
The MIC was 5.8 µM (≈ 2.13 µg/mL).

How did the MIC turn out when `COc1cc(OC)cc(-c2ccc(CO[C@@H]3COc4nc([N+](=O)[O-])cn4C3)cc2)c1` was run?
Its MIC is 0.79 µM (≈ 0.325 µg/mL).

With `O=[N+]([O-])c1cn2c(n1)OC[C@@H](OCc1cccc(-c3ccccc3OC(F)(F)F)c1)C2` as the molecule, how does the MIC read?
Its MIC is 3.3 µM (≈ 1.44 µg/mL).

`O=[N+]([O-])c1cn2c(n1)OC[C@@H](OCc1cccc(-c3cccc(O)c3)c1)C2` was tested. Which MIC did it give?
Its MIC is 3.7 µM (≈ 1.36 µg/mL).

For `Cc1cc(-c2ccc(CO[C@@H]3COc4nc([N+](=O)[O-])cn4C3)cc2)cc(C)c1O`, which MIC is on record?
The MIC was 1.5 µM (≈ 0.593 µg/mL).

Source: ChEMBL document CHEMBL1156778, “Synthesis and structure-activity studies of biphenyl analogues of the tuberculosis drug (6S)-2-nitro-6-{[4-(trifluoromethoxy)benzyl]oxy}-6,7-dihydro-5H-imidazo[2,1-b][1,3]oxazine (PA-824)” (J Med Chem, 2010)
